{"source": "ChEMBL document CHEMBL3526119", "about": "“Effect of the CYP2C8 genotype on the pharmacokinetics and pharmacodynamics of repaglinide” (Drug Metab Dispos, 2011)", "format_in_all_cases": "ADME, organism-based", "key": {"[1]": {"assay": "Tmax in healthy white human at 2 mg, po", "conditions": "in vivo"}, "[2]": {"tested_on": "Homo sapiens", "assay": "Maximal change in insulin concentration in healthy white human plasma with CYP2C8*1/*3 genotype at 2 mg, po up to 6 hrs", "conditions": "in vivo", "summary_of_the_method": "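Plasma insulin was sampled up to 6 h after a single oral 2 mg dose, with subjects fasting. It was measured by solid-phase enzyme-labelled chemiluminescent immunometric assay, calibration range 2–300 mU/l. Maximal change is the largest change from the baseline concentration within 6 h.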"}, "[3]": {"tested_on": "Homo sapiens", "assay": "Mean change in blood glucose concentration in healthy white human plasma with CYP2C8*3/*3 genotype at 2 mg, po up to 6 hrs", "conditions": "in vivo", "summary_of_the_method": "(§1)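 Single 2 mg oral dose in healthy Caucasian volunteers genotyped for CYP2C8*3, with SLCO1B1 521T>C also typed. […] Mean change is the average difference between values up to 6 h post-dose and baseline. Fasting lasted to 6 h. Mean with 95% CI or SD by genotype group.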"}, "[4]": {"tested_on": "Homo sapiens", "assay": "Maximal change in blood glucose concentration in healthy white human plasma with CYP2C8*1/*3 genotype at 2 mg, po up to 6 hrs", "conditions": "in vivo", "summary_of_the_method": "(§2)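 Venous blood glucose was read at each blood sampling time after a single oral 2 mg dose, with fasting up to 6 h. […] Maximal change is the largest change from baseline. Mean change is the average difference between values up to 6 h post-dose and baseline.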"}, "[5]": {"tested_on": "Homo sapiens", "assay": "Maximal change in blood glucose concentration in healthy white human plasma with CYP2C8*3/*3 genotype at 2 mg, po up to 6 hrs", "conditions": "in vivo", "summary_of_the_method": "as §2"}, "[6]": {"tested_on": "Homo sapiens", "assay": "Mean change in insulin concentration in healthy white human plasma with SLCO1B1 521TT/CYP2C8*1/*1 combined genotype at 2 mg, po", "conditions": "in vivo", "summary_of_the_method": "(§3)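 Healthy Caucasians got a single 2 mg oral dose and were genotyped for CYP2C8*3 and SLCO1B1 521T>C. Plasma insulin was sampled from pre-dose to 6 h and measured by solid-phase enzyme-labelled chemiluminescent immunometric assay (calibration 2–300 mU/l). Mean change is the average of post-dose values minus baseline up to 6 h, summarised per genotype group.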"}, "[7]": {"assay": "AUC (0 to infinity) in healthy white human with SLCO1B1 521TC/CYP2C8*1/*1 combined genotype at 2 mg, po", "set-up": "dose 2 mg, route oral, time infinity", "conditions": "plasma", "summary_of_the_method": "(§4)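 Healthy Caucasians genotyped for CYP2C8*3 and SLCO1B1 521T>C were given a single oral 2 mg dose of repaglinide, and alcohol, caffeine and grapefruit were withheld. Plasma was sampled before dosing and at 15 times from 0.25 to 24 h. Drug was measured by LC-MS/MS against diclofenac internal standard, linear 0.098–79.139 µg/L. Noncompartmental analysis: Cmax taken as observed; AUC by linear/log-linear trapezoidal rule extrapolated to infinity.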"}, "[8]": {"assay": "Cmax in healthy white human with SLCO1B1 521TC/CYP2C8*1/*1 combined genotype at 2 mg, po", "set-up": "dose 2 mg, route oral", "conditions": "in vivo", "summary_of_the_method": "as §4"}, "[9]": {"tested_on": "Homo sapiens", "assay": "Mean change in insulin concentration in healthy white human plasma with SLCO1B1 521TC/CYP2C8*1/*1 combined genotype at 2 mg, po", "conditions": "in vivo", "summary_of_the_method": "as §3"}, "[10]": {"assay": "AUC (0 to infinity) in healthy white human with SLCO1B1 521TT/CYP2C8*1/*3 combined genotype at 2 mg, po", "set-up": "dose 2 mg, route oral, time infinity", "conditions": "plasma", "summary_of_the_method": "as §4"}, "[11]": {"assay": "Cmax in healthy white human with SLCO1B1 521TT/CYP2C8*1/*3 combined genotype at 2 mg, po", "set-up": "dose 2 mg, route oral", "conditions": "in vivo", "summary_of_the_method": "as §4"}, "[12]": {"tested_on": "Homo sapiens", "assay": "Mean change in blood glucose concentration in healthy white human plasma SLCO1B1 521TT/CYP2C8*1/*3 combined genotype at 2 mg, po", "conditions": "in vivo", "summary_of_the_method": "as §1"}, "[13]": {"assay": "AUC (0 to infinity) in healthy white human with SLCO1B1 521TC/CYP2C8*1/*3 combined genotype at 2 mg, po", "set-up": "dose 2 mg, time infinity, route oral", "conditions": "plasma", "summary_of_the_method": "as §4"}, "[14]": {"tested_on": "Homo sapiens", "assay": "Mean change in insulin concentration in healthy white human plasma with SLCO1B1 521TC/CYP2C8*1/*3 combined genotype at 2 mg, po", "conditions": "in vivo", "summary_of_the_method": "as §3"}, "[15]": {"tested_on": "Homo sapiens", "assay": "Mean change in blood glucose concentration in healthy white human plasma SLCO1B1 521TC/CYP2C8*1/*3 combined genotype at 2 mg, po", "conditions": "in vivo", "summary_of_the_method": "as §2"}, "[16]": {"assay": "AUC (0 to infinity) in healthy white human with SLCO1B1 521CC/CYP2C8*1/*3 combined genotype at 2 mg, po", "set-up": "dose 2 mg, time infinity, route oral", "conditions": "plasma", "summary_of_the_method": "as §4"}, "[17]": {"tested_on": "Homo sapiens", "assay": "Mean change in blood glucose concentration in healthy white human plasma SLCO1B1 521CC/CYP2C8*1/*3 combined genotype at 2 mg, po", "conditions": "in vivo", "summary_of_the_method": "as §2"}, "[18]": {"tested_on": "Homo sapiens", "assay": "Mean change in insulin concentration in healthy white human plasma with CYP2C8*1/*1 genotype at 2 mg, po up to 6 hrs", "conditions": "in vivo", "summary_of_the_method": "as §3"}, "[19]": {"tested_on": "Homo sapiens", "assay": "Mean change in insulin concentration in healthy white human plasma with CYP2C8*1/*3 genotype at 2 mg, po up to 6 hrs", "conditions": "in vivo", "summary_of_the_method": "as §3"}, "[20]": {"tested_on": "Homo sapiens", "assay": "Mean change in insulin concentration in healthy white human plasma with CYP2C8*3/*3 genotype at 2 mg, po up to 6 hrs", "conditions": "in vivo", "summary_of_the_method": "as §3"}, "[21]": {"assay": "AUC (0 to infinity) in healthy white human at 2 mg, po", "set-up": "dose 2 mg, time infinity, route oral", "conditions": "plasma", "summary_of_the_method": "as §4"}, "[22]": {"assay": "AUC (0 to infinity) in healthy white human with CYP2C8*1/*3 genotype at 2 mg, po", "set-up": "dose 2 mg, time infinity, route oral", "conditions": "plasma", "summary_of_the_method": "as §4"}, "[23]": {"assay": "AUC (0 to infinity) in healthy white human with CYP2C8*3/*3 genotype at 2 mg, po", "set-up": "dose 2 mg, route oral, time infinity", "conditions": "plasma", "summary_of_the_method": "as §4"}, "[24]": {"assay": "Cmax in healthy white human with CYP2C8*1/*1 genotype at 2 mg, po", "set-up": "dose 2 mg, route oral", "conditions": "in vivo", "summary_of_the_method": "as §4"}, "[25]": {"assay": "Cmax in healthy white human with CYP2C8*3/*3 genotype at 2 mg, po", "set-up": "dose 2 mg, route oral", "conditions": "in vivo", "summary_of_the_method": "as §4"}, "[26]": {"assay": "Oral clearance in healthy white human at 2 mg, po", "conditions": "in vivo", "summary_of_the_method": "(§5)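 Repaglinide was assayed by LC-MS/MS with diclofenac internal standard (LLOQ 0.098 µg/L). Noncompartmental analysis gave AUC by linear/log-linear trapezoidal rule extrapolated to infinity. Weight-adjusted oral clearance = dose/(AUC × body weight).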"}, "[27]": {"assay": "Oral clearance in healthy white human with CYP2C8*3/*3 genotype at 2 mg, po", "conditions": "in vivo", "summary_of_the_method": "as §5"}, "[28]": {"assay": "Terminal half life in healthy white human with CYP2C8*1/*3 genotype at 2 mg, po", "conditions": "in vivo, read-out: beta t1/2 (converted)", "summary_of_the_method": "(§6)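 Single oral 2 mg dose; plasma sampled pre-dose and from 0:15 to 24 h post-dose (15 samples). Repaglinide measured by LC-MS/MS with diclofenac internal standard; calibration 0.098–79.139 µg/L. Noncompartmental analysis; AUC by linear/log-linear trapezoidal rule extrapolated to infinity. Reported as mean with 95% CI for all subjects and for each CYP2C8*3 genotype group.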"}, "[29]": {"assay": "Terminal half life in healthy white human with CYP2C8*3/*3 genotype at 2 mg, po", "conditions": "in vivo, read-out: beta t1/2 (converted)", "summary_of_the_method": "as §6"}, "[30]": {"assay": "Cmax in healthy white human with SLCO1B1 521TC/CYP2C8*3/*3 combined genotype at 2 mg, po", "set-up": "dose 2 mg, route oral", "conditions": "in vivo", "summary_of_the_method": "as §4"}, "[31]": {"tested_on": "Homo sapiens", "assay": "Mean change in insulin concentration in healthy white human plasma with SLCO1B1 521TC/CYP2C8*3/*3 combined genotype at 2 mg, po", "conditions": "in vivo", "summary_of_the_method": "as §3"}, "[32]": {"tested_on": "Homo sapiens", "assay": "Mean change in blood glucose concentration in healthy white human plasma SLCO1B1 521TC/CYP2C8*3/*3 combined genotype at 2 mg, po", "conditions": "in vivo", "summary_of_the_method": "as §1"}, "[33]": {"tested_on": "Homo sapiens", "assay": "Mean change in insulin concentration in healthy white human plasma with SLCO1B1 521CC/CYP2C8*3/*3 combined genotype at 2 mg, po", "conditions": "in vivo", "summary_of_the_method": "as §3"}}, "data": [{"molecule": "CCOc1cc(CC(=O)N[C@@H](CC(C)C)c2ccccc2N2CCCCC2)ccc1C(=O)O", "note": "[REPAGLINIDE]", "values": [{"measurement": "Tmax", "setting": "[1]", "result": 48, "unit": "min"}, {"measurement": "Activity", "setting": "[2]", "result": 17.3, "unit": "mU/L"}, {"measurement": "Activity", "setting": "[3]", "result": -0.5, "unit": "mM"}, {"measurement": "Activity", "setting": "[4]", "result": -1.83, "unit": "mM"}, {"measurement": "Activity", "setting": "[5]", "result": -1.48, "unit": "mM"}, {"measurement": "Activity", "setting": "[6]", "result": 7.1, "unit": "mU/l"}, {"measurement": "AUC(0-inf)", "setting": "[7]", "result": 146, "unit": "ng·h/mL"}, {"measurement": "Cmax", "setting": "[8]", "result": 83.7, "unit": "ng/mL"}, {"measurement": "Activity", "setting": "[9]", "result": 5.7, "unit": "mU/l"}, {"measurement": "AUC(0-inf)", "setting": "[10]", "result": 117, "unit": "ng·h/mL"}, {"measurement": "Cmax", "setting": "[11]", "result": 57, "unit": "ng/mL"}, {"measurement": "Activity", "setting": "[12]", "result": -0.5, "unit": "mM"}, {"measurement": "AUC(0-inf)", "setting": "[13]", "result": 77.2, "unit": "ng·h/mL"}, {"measurement": "Activity", "setting": "[14]", "result": 5.6, "unit": "mU/l"}, {"measurement": "Activity", "setting": "[15]", "result": -1, "unit": "mM"}, {"measurement": "AUC(0-inf)", "setting": "[16]", "result": 18.2, "unit": "ng·h/mL"}, {"measurement": "Activity", "setting": "[17]", "result": -0.2, "unit": "mM"}, {"measurement": "Activity", "setting": "[18]", "result": 6.7, "unit": "mU/L"}, {"measurement": "Activity", "setting": "[19]", "result": 5.2, "unit": "mU/L"}, {"measurement": "Activity", "setting": "[20]", "result": 2.6, "unit": "mU/L"}, {"measurement": "AUC(0-inf)", "setting": "[21]", "result": 97.4, "unit": "ng·h/mL"}, {"measurement": "AUC(0-inf)", "setting": "[22]", "result": 97.2, "unit": "ng·h/mL"}, {"measurement": "AUC(0-inf)", "setting": "[23]", "result": 72.4, "unit": "ng·h/mL"}, {"measurement": "Cmax", "setting": "[24]", "result": 60.3, "unit": "ng/mL"}, {"measurement": "Cmax", "setting": "[25]", "result": 38.5, "unit": "ng/mL"}, {"measurement": "CL/F", "setting": "[26]", "result": 7.67, "unit": "mL/min/kg"}, {"measurement": "CL/F", "setting": "[27]", "result": 8, "unit": "mL/min/kg"}, {"measurement": "half-life", "setting": "[28]", "result": 78, "unit": "min"}, {"measurement": "half-life", "setting": "[29]", "result": 78, "unit": "min"}, {"measurement": "Cmax", "setting": "[30]", "result": 15.3, "unit": "ng/mL"}, {"measurement": "Activity", "setting": "[31]", "result": 1.5, "unit": "mU/l"}, {"measurement": "Activity", "setting": "[32]", "result": -0.2, "unit": "mM"}, {"measurement": "Activity", "setting": "[33]", "result": 6.1, "unit": "mU/l"}]}]}
